This is an account of results in ChEMBL document CHEMBL5325460, “Versatile anti-infective properties of pyrido- and dihydropyrido[2,3-d]pyrimidine-based compounds” (Bioorg Med Chem, 2023).

Broadly, the IC50 is the midpoint of a concentration-inhibition curve. A word on the CC50: it is the concentration at which the toxic effect on the cells reaches its halfway point.

A value given as a limit tells only on which side of the number the result lay.

The target in data set [1] is Human immunodeficiency virus type 1 reverse transcriptase (Human immunodeficiency virus 1, UniProt Q72547). Description: Inhibition of wild type HIV-1 reverse transcriptase RNase-associated RNase H activity using RNA/DNA template-primer as substrate. The method, boiled down: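 RNase H activity of wild-type RT, run independently of RDDP, with RDS1759 as positive control. Assays in triplicate; IC50 reported ± error.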

Data set [2] deals with Leishmania major. Description: Antileishmanial activity against Leishmania major promastigotes assessed as parasite growth inhibition measured after 72 hrs by MTT based ELISA reader analysis.
Another data set concerns Toxoplasma gondii. Description: Antiparasitic activity against Toxoplasma gondii RH tachyzoites infected in African green monkey Vero cells assessed as parasitic growth inhibition incubated for 72 hrs by inverted microscopic analysis. The format is functional, organism-based. Put shortly:
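RH-strain tachyzoites grown on Vero host cells in RPMI 1640 with 10% FBS and exposed to a range of concentrations, with atovaquone as positive control. Infected cells counted under an inverted microscope; inhibition % = (1 − infected treated / infected control) × 100. IC50 from concentration–response curves at 72 h; means of at least three independent experiments.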

Data set [3] is described as follows: Cytotoxicity against African green monkey Vero cells assessed as reduction in cell viability measured after 3 days by MTT assay. Particulars: chlorocebus sabaeus, time 3 day. It is filed as toxicity, cell-based. Put shortly: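 Vero cells held 3 days with graded doses in RPMI 1640 with 5% FBS. Viability read by MTT colorimetry at 540 nm. CC50 from concentration–response curves against untreated controls; means of at least three independent experiments.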

For data set [4], the system named is Leishmania major. Description: Antileishmanial activity against Leishmania major amastigotes infected in mouse macrophages assessed as parasite growth inhibition measured after 72 hrs by MTT based ELISA reader analysis. The format is functional, organism-based. The settings on record: Macrophage. The method, boiled down: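 L. major promastigotes from a patient isolate; amastigotes from infected BALB/c mice, grown inside mouse macrophages. Viable parasites read by MTT absorbance at 570 nm.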

Data set [5] is described as follows: Selectivity index, ratio of CC50 for cytotoxicity against African green monkey Vero cells to IC50 for antiparasitic activity against Toxoplasma gondii RH tachyzoites infected in African monkey Vero cells. It is filed as toxicity, cell-based. Particulars: read-out: Ratio CC50/IC50. Put shortly: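 SI = Vero CC50 (3-day MTT, 540 nm read) divided by T. gondii RH IC50 (Vero host cells, microscopic count of infected cells); both values from concentration–response curves at 72 h.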

For `COc1ccc(C2C3=C(Nc4[nH]c(=O)[nH]c(=O)c42)c2ccccc2C3=O)cc1O` (stereo not drawn), the half-maximal inhibitory concentration (IC50) in data set [1] was over 100 µM; in the data set on Leishmania major [2], over 32.1 µM; in the data set on Toxoplasma gondii, 11.4 µM; with Leishmania major [4] it was 21.3 µM. In addition, the CC50 at 72 h in data set [3] was 8.99 µM. The selectivity ratio in data set [5] turned out to be 0.79.

Regarding `O=C1C2=C(Nc3[nH]c(=O)[nH]c(=O)c3C2c2ccc(O)c(O)c2)c2ccccc21` (stereo not drawn), the IC50 in data set [1] is 11.2 µM; with Leishmania major [2], over 33.3 µM; in the data set on Toxoplasma gondii it was 9.99 µM; in the data set on Leishmania major [4], over 33.3 µM. For the same compound, the half-maximal cytotoxic concentration (CC50) at 72 h in data set [3] was determined as 7.03 µM. The selectivity ratio in data set [5] was 0.7.

`O=C1C(O)=C([C@H]2CC[C@H](c3ccc(Cl)cc3)CC2)C(=O)c2ccccc21` [ATOVAQUONE]: the IC50 in the data set with Toxoplasma gondii turned out to be 0.07 µM. In addition, in data set [3], the half-maximal cytotoxic concentration (CC50) at 72 h amounted to 9.5 µM. Also, in data set [5], the selectivity ratio turned out to be 136.

In the case of `COc1cc(C2C3=C(Nc4[nH]c(=O)[nH]c(=O)c42)c2ccccc2C3=O)cc(OC)c1O` (stereo not drawn), the half-inhibitory concentration (IC50) in data set [1] came out at 17.1 µM; in the data set with Leishmania major [2], 31.7 µM; with Toxoplasma gondii, 11 µM; in the data set on Leishmania major [4] it was 21.2 µM. Further, in data set [3], the cytotoxic concentration (CC50) at 72 h came out at 6.08 µM. The selectivity ratio in data set [5] was found to be 0.55.

Take `COc1cc(-c2c3c(nc4[nH]c(=O)[nH]c(=O)c24)-c2ccccc2C3=O)cc(Br)c1OC`: the IC50 in the data set on Leishmania major [2] worked out at 26 µM; in the data set with Toxoplasma gondii, 1.87 µM; in the data set with Leishmania major [4], 16.2 µM. For the same compound, the CC50 at 72 h in data set [3] is 2.31 µM. Further, the selectivity ratio in data set [5] is 1.24.

In data set [1], `CCOC(=O)C(=O)CC(=O)/C=C/c1cccn1Cc1ccccc1Cl` displayed an IC50 of 8.7 µM.

Take `COc1ccc(-c2c3c(nc4[nH]c(=O)[nH]c(=O)c24)-c2ccccc2C3=O)cc1F`: the results for the 50% inhibitory concentration (IC50) in the data set on Leishmania major [2], in the data set on Toxoplasma gondii and with Leishmania major [4] were 6.68 µM, 9.25 µM and 15.7 µM, respectively. The CC50 at 72 h in data set [3] was 4.11 µM. Moreover, in data set [5], the selectivity ratio turned out to be 0.44.

As for `COc1ccc(-c2c3c(nc4[nH]c(=O)[nH]c(=O)c24)-c2ccccc2C3=O)cc1Br`, the figures for the concentration for half-maximal inhibition (IC50) in the data set with Leishmania major [2], in the data set on Toxoplasma gondii and in the data set with Leishmania major [4] were 25.1 µM, 11.8 µM and 35.8 µM, respectively. The cytotoxic concentration (CC50) at 72 h in data set [3] is 9.55 µM. The selectivity ratio in data set [5] is 0.91.

With `COc1cc(C2C3=C(Nc4[nH]c(=O)[nH]c(=O)c42)c2ccccc2C3=O)ccc1O` (stereo not drawn), the IC50 in data set [1] is over 100 µM; in the data set with Leishmania major [2], 35.4 µM; in the data set on Toxoplasma gondii it was 8.35 µM; in the data set with Leishmania major [4], 21.3 µM. In addition, the CC50 at 72 h in data set [3] turned out to be 6.16 µM. For the same compound, the selectivity ratio in data set [5] stood at 0.74.

Regarding `COc1ccc(C2C3=C(Nc4[nH]c(=O)[nH]c(=O)c42)c2ccccc2C3=O)cc1C` (stereo not drawn), the IC50 in the data set with Leishmania major [2] was over 32.3 µM; in the data set with Toxoplasma gondii it was 9.81 µM; in the data set on Leishmania major [4], 22.2 µM. For the same compound, the cytotoxic concentration (CC50) at 72 h in data set [3] is 2.89 µM. The selectivity ratio in data set [5] turned out to be 0.3.

For `O=C1C2=C(Nc3[nH]c(=O)[nH]c(=O)c3C2c2cccc(O)c2)c2ccccc21` (stereo not drawn), the concentration for half-maximal inhibition (IC50) is 93.4 µM in data set [1], over 34.8 µM in the data set on Leishmania major [2], 23.7 µM in the data set on Toxoplasma gondii and 27 µM with Leishmania major [4]. The CC50 at 72 h in data set [3] came out at 9.46 µM. Moreover, in data set [5], the selectivity ratio came out at 0.4.

As to `COc1cc(-c2c3c(nc4[nH]c(=O)[nH]c(=O)c24)-c2ccccc2C3=O)cc(Cl)c1OC`, the concentration for half-maximal inhibition (IC50) amounted to 28.2 µM in the data set with Leishmania major [2], 0.69 µM in the data set on Toxoplasma gondii and 18.6 µM in the data set with Leishmania major [4]. Further, the 50% cytotoxic concentration (CC50) at 72 h in data set [3] came out at 0.85 µM. In data set [5], the selectivity ratio was determined as 1.23.

In the case of `COc1ccc(C2C3=C(Nc4[nH]c(=O)[nH]c(=O)c42)c2ccccc2C3=O)cc1Br` (stereo not drawn), the IC50 in the data set with Leishmania major [2] was over 27.6 µM; with Toxoplasma gondii, 1.81 µM; in the data set with Leishmania major [4], 1.9 µM. In data set [3], the CC50 at 72 h is 1.73 µM. Further, the selectivity ratio in data set [5] is 0.96.

For `O=C1C2=C(Nc3[nH]c(=O)[nH]c(=O)c3C2c2ccc(O)cc2)c2ccccc21` (stereo not drawn), the IC50 is over 100 µM in data set [1], over 34.8 µM in the data set on Leishmania major [2], 20 µM with Toxoplasma gondii and 22 µM in the data set with Leishmania major [4]. The half-maximal cytotoxic concentration (CC50) at 72 h in data set [3] amounted to 3.95 µM. The selectivity ratio in data set [5] came out at 0.2.

Take `COc1ccc(C2C3=C(Nc4[nH]c(=O)[nH]c(=O)c42)c2ccccc2C3=O)cc1F` (stereo not drawn): the IC50 with Leishmania major [2] stood at 7.16 µM; in the data set with Toxoplasma gondii, 9.71 µM; in the data set with Leishmania major [4], 16.9 µM. For the same compound, the CC50 at 72 h in data set [3] is 7.16 µM. In data set [5], the selectivity ratio worked out at 0.74.

For the compound `COc1cc(-c2c3c(nc4[nH]c(=O)[nH]c(=O)c24)-c2ccccc2C3=O)cc(I)c1OC`, the results for the IC50 with Leishmania major [2], with Toxoplasma gondii and in the data set on Leishmania major [4] were 23 µM, 2.47 µM and 15.4 µM, respectively. Further, the CC50 at 72 h in data set [3] worked out at 2.22 µM. For the same compound, in data set [5], the selectivity ratio worked out at 0.9.

Turning to `O=C1C2=C(Nc3[nH]c(=O)[nH]c(=O)c3C2c2cccc(Br)c2)c2ccccc21` (stereo not drawn), the figures for the IC50 in the data set on Leishmania major [2], in the data set with Toxoplasma gondii and in the data set with Leishmania major [4] were 11.6 µM, 11.4 µM and 36.5 µM, respectively. Also, the half-maximal cytotoxic concentration (CC50) at 72 h in data set [3] stood at 16.1 µM. Moreover, the selectivity ratio in data set [5] was 1.42.

Regarding `COc1cc(C2C3=C(Nc4[nH]c(=O)[nH]c(=O)c42)c2ccccc2C3=O)cc(Cl)c1OC` (stereo not drawn), the IC50 was over 28.6 µM with Leishmania major [2], 0.41 µM in the data set with Toxoplasma gondii and 6.17 µM in the data set on Leishmania major [4]. In data set [3], the 50% cytotoxic concentration (CC50) at 72 h worked out at 0.3 µM. In addition, in data set [5], the selectivity ratio amounted to 0.73.

For the compound `C[C@@H]1[C@H](O)[C@@H](C)/C=C/C=C/C=C/C=C/C=C/C=C/C=C/[C@H](O[C@@H]2O[C@H](C)[C@@H](O)[C@H](N)[C@@H]2O)C[C@@H]2O[C@](O)(C[C@@H](O)C[C@@H](O)[C@H](O)CC[C@@H](O)C[C@@H](O)CC(=O)O[C@H]1C)C[C@H](O)[C@H]2C(=O)O` [AMPHOTERICIN B], in the data set with Leishmania major [2], the 50% inhibitory concentration (IC50) is 0.83 µM.

With `COc1cc(-c2c3c(nc4[nH]c(=O)[nH]c(=O)c24)-c2ccccc2C3=O)cc(OC)c1OC`, the concentration for half-maximal inhibition (IC50) with Leishmania major [2] was over 29 µM; in the data set on Toxoplasma gondii, 2.09 µM; in the data set with Leishmania major [4] it was 5.8 µM. Also, in data set [3], the 50% cytotoxic concentration (CC50) at 72 h is 2.02 µM. In addition, in data set [5], the selectivity ratio was 0.97.

As for `COc1cc(C2C3=C(Nc4[nH]c(=O)[nH]c(=O)c42)c2ccccc2C3=O)cc(Br)c1OC` (stereo not drawn), the results for the IC50 in the data set with Leishmania major [2], in the data set on Toxoplasma gondii and in the data set on Leishmania major [4] were over 25.9 µM, 0.73 µM and 16.4 µM, respectively. Moreover, the CC50 at 72 h in data set [3] worked out at 0.5 µM. The selectivity ratio in data set [5] stood at 0.69.

With `COc1cc(C2C3=C(Nc4[nH]c(=O)[nH]c(=O)c42)c2ccccc2C3=O)cc(I)c1OC` (stereo not drawn), the values for the IC50 in the data set with Leishmania major [2], in the data set on Toxoplasma gondii and with Leishmania major [4] were over 23.6 µM, 0.47 µM and 14 µM, respectively. Moreover, in data set [3], the CC50 at 72 h is 0.42 µM. Further, the selectivity ratio in data set [5] was found to be 0.89.

As for `COc1ccc(-c2c3c(nc4[nH]c(=O)[nH]c(=O)c24)-c2ccccc2C3=O)cc1OC`, the 50% inhibitory concentration (IC50) in the data set on Leishmania major [2] was 29.4 µM; in the data set on Toxoplasma gondii, 1.12 µM; in the data set on Leishmania major [4], 6.73 µM. The 50% cytotoxic concentration (CC50) at 72 h in data set [3] was found to be 0.87 µM. Besides, the selectivity ratio in data set [5] came out at 0.78.

With `COc1ccc(C2C3=C(Nc4[nH]c(=O)[nH]c(=O)c42)c2ccccc2C3=O)cc1OC` (stereo not drawn), the half-inhibitory concentration (IC50) is 20.3 µM in data set [1], over 31 µM in the data set on Leishmania major [2], 7.31 µM in the data set with Toxoplasma gondii and 6.94 µM in the data set with Leishmania major [4]. Also, the CC50 at 72 h in data set [3] amounted to 8.03 µM. Also, in data set [5], the selectivity ratio was 1.1.

Take `COc1cc(C2C3=C(Nc4[nH]c(=O)[nH]c(=O)c42)c2ccccc2C3=O)cc(OC)c1OC` (stereo not drawn): the concentration for half-maximal inhibition (IC50) is 21.5 µM in data set [1], over 28.8 µM in the data set on Leishmania major [2], 2.77 µM with Toxoplasma gondii and 21.2 µM in the data set with Leishmania major [4]. Moreover, the CC50 at 72 h in data set [3] is 2.1 µM. For the same compound, the selectivity ratio in data set [5] turned out to be 0.76.
